Each block holds one compound with its values, some of them ahead of it. Calls of active or inactive are those of the source. The rule behind the calls is not given here.
Key:
[1] = Cytotoxicity against mouse PancO2 cells after 72 hrs by crystal violet staining; type: functional; conditions: read-out: LD50 (the source's name)
[2] = Inhibition of human recombinant Trx1/TrxR assessed as reduction in number of free thiols from reduced insulin after 30 mins by insulin reduction assay
Procedure, shortened: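 At least seven compound concentrations. Incubated 30 min at 37 °C, stopped with 8 mM DTNB in 8 M guanidine HCl, A412. IC50 from four-parameter logistic fit. Triplicates, mean ± SD, n ≥ 3.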

EMT6 [3] = assay: Cytotoxicity against mouse EMT6 cells after 72 hrs by crystal violet staining; type: functional; conditions: EMT6, 72 h, read-out: LD50 (the source's name)
[4] = Chemical stability of the compound in 0.01 M PBS buffer at pH 7.4 after 4 days by RP-HPLC analysis; type: physicochemical; conditions: pH 7.4, 96 h
Procedure, shortened: (§1)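 Stock in DMSO (5 mg/mL) diluted about 100-fold into 0.01 M PBS pH 7.4 prewarmed to 37 °C, then held at 37 °C for up to 7 days. At each time point, 100 μL aliquots were mixed with 200 μL ethanol, chilled at 4 °C for 15 min, centrifuged and stored at −20 °C. Samples were quantified by RP-HPLC (C18, acetonitrile/water, 230 nm) against standard curves of at least five dilutions. Triplicates, n = 3.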

Raji [5] = assay: Induction of Trx mRNA expression in human Raji cells at 5 to 10 uM after 4 to 24 hrs by RT-PCR analysis; type: functional, cell-based
[6] = target: T1, Thioredoxin (Homo sapiens) (UniProt P10599); assay: Inhibition of thioredoxin in human HeLa cells assessed as decrease of H2O2 scavenging activity by measuring CM-H2DCFDA fluorescence at 10 uM after 4 hrs by flow cytometeric analysis; type: cell-based
T1 sequence (whole entry): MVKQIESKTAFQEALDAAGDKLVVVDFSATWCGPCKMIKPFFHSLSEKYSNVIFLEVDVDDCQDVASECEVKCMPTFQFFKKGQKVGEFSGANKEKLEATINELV
Procedure, shortened: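 HeLa cells treated 4 h with 10 or 20 μM compound, then trypsinized and resuspended in PBS. H2O2 added to 1 mM final for 10 min, then 1 μL of 5 mM CM-H2DCFDA for 15 min at 37 °C. Cells washed twice and 10^4 cells analyzed by flow cytometry. Triplicates, n = 3, Student's t test.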

[7] = target: T1, Thioredoxin (Homo sapiens); assay: Binding affinity to human recombinant Trx-1 expressed in Escherichia coli by mass spectrometry analysis
K562 = assay: Cytotoxicity against human K562 cells after 72 hrs by MTT assay; type: functional; conditions: K562, 72 h, read-out: LD50 (the source's name)
Procedure, shortened: (§2)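 Suspension cells were grown in RPMI-1640 with 10% heat-inactivated FBS and exposed to compound for 72 h with DMSO ≤1%. MTT (5 mg/mL solution) was added for 4 h, then plates were centrifuged, cells lysed in DMSO and read at A570. Viability is % of solvent controls, background-corrected; n ≥ 3.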

[8] = target: T1, Thioredoxin (Homo sapiens); assay: Inhibition of thioredoxin in human HeLa cells cotransfected with p-AP1-luc assessed as inhibition of ionomycin-induced AP-1 promoter activity after 6 hrs by luciferase reporter assay; type: cell-based
Procedure, shortened: (§3)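 HeLa cells nucleofected with 2 μg NF-κB- or AP-1-luciferase plasmid plus CMV-Renilla, then cultured 48 h. NF-κB: TNF (10 ng/mL) + IFN-γ (100 U) together with compound for 6 h. AP-1: 4 h in medium without FBS or antibiotics, then ionomycin (1 μM) together with compound for 6 h. Dual-luciferase read-out, firefly normalized to Renilla. Triplicates, n ≥ 3, Student's t test.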

Ramos = assay: Cytotoxicity against human Ramos cells after 72 hrs by MTT assay; type: functional; conditions: read-out: LD50 (the source's name); procedure, shortened: as §2
EMT6 [9] = assay: Antitumor activity against mouse EMT6 cells allografted in BALB/c mouse assessed as prolongation of host survival time at 80 mg/kg, ip qd for 7 days; type: functional, organism-based; parameters: dose 80 mg/kg
Procedure, shortened: (§4)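 BALB/c mice, 8−12 weeks old, inoculated sc with 3.5 × 10^5 EMT6 cells into the depilated right thigh. Intraperitoneal dosing in DMSO began on day 7, when tumors reached a longer diameter of 5−7 mm, and was given daily. Controls received ip DMSO. Tumor volume was followed by calipers as longer × shorter²/2. Survival and body weight were monitored.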

[10] = target: T1, Thioredoxin (Homo sapiens); assay: Inhibition of human recombinant Trx-1 expressed in Escherichia coli after 30 to 90 mins preincubation by insulin reduction assay in presence of thioredoxin reductase
Procedure, shortened: (§5)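 Human recombinant His-tagged Trx purified by Ni affinity and gel filtration, then dialyzed free of DTT. Trx was prereduced with TrxR and NADPH for 20 min, then preincubated with compound (2.5−20 μM) for 0−90 min at 37 °C. Reaction ran 30 min at 37 °C in Tris-HCl/EDTA pH 7.6. DTNB stop, A412. Triplicates, SD.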

[11] = target: Thioredoxin reductase (Homo sapiens) (UniProt Q16881+Q9NNW7+Q86VQ6); conditions: 2.5 to 20 uM
[12] = Chemical stability of the compound in 0.01 M PBS buffer at pH 7.4 after 5 hrs by RP-HPLC analysis; type: physicochemical; conditions: read-out: Stability; procedure, shortened: as §1
T-24 = assay: Cytotoxicity against human T24 cells after 72 hrs by crystal violet staining; type: functional; conditions: T-24, 72 h, read-out: LD50 (the source's name)
[13] = target: T1, Thioredoxin (Homo sapiens); assay: Inhibition of thioredoxin in human HeLa cells cotransfected with p-NFkB-luc assessed as inhibition of TNF/IFN-gamma-induced activation of NF-kB after 6 hrs by luciferase reporter assay; type: cell-based; procedure, shortened: as §3
[14] = Cytotoxicity against mouse bone marrow cells after 72 hrs by XTT assay; type: cell-based, Bone marrow cell; conditions: read-out: LD50
Procedure, shortened: (§6)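 hPBMC were isolated from healthy donors on Histopaque 1077 and kept in RPMI. Bone marrow came from female BALB/c mice and was cultured in Iscove's medium with 10% FBS and 100 U IL-3. After compound exposure, cells got XTT at 0.3 mg/mL for 4 h, read at A490 against 690 nm. Viability is % of DMSO controls; n ≥ 3.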

Raji [15] = assay: Inhibition of Trx1/TrxR in human Raji cells after 4 hrs by insulin reduction assay; type: cell-based
Procedure, shortened: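 Raji cells incubated with compound for 4 h, washed three times with PBS and lysed in 0.1% NP40 with protease inhibitors. Protein measured by BCA. Trx activity determined in 10 μg of total protein by kit insulin reduction with TrxR/NADPH for 20 min at 37 °C, then DTNB/guanidine stop and A412. Triplicates, n = 3, SD.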

[16] = Chemical stability of the compound in 0.01 M PBS buffer at pH 7.4 after 7 days by RP-HPLC analysis; type: physicochemical; conditions: pH 7.4, 168 h; procedure, shortened: as §1
[17] = Cytotoxicity against mouse B78 cells after 72 hrs by crystal violet staining; type: functional; conditions: B78, 72 h, read-out: LD50 (the source's name)
Raji [18] = assay: Induction of Trx protein expression in human Raji cells at 10 to 20 uM after 4 to 8 hrs by Western blot analysis; type: functional, cell-based
Procedure, shortened: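 Raji cells exposed to compound for 4 and 8 h, washed and lysed in 0.1% NP40 with protease inhibitors. Equal protein (BCA) run on 15% SDS-PAGE and blotted to nitrocellulose, blocked in TBST with 5% BSA. Probed overnight with rabbit anti-thioredoxin and mouse anti-tubulin, then HRP secondaries for 45 min. ECL luminol/coumaric acid detection.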

[19] = target: T1, Thioredoxin (Homo sapiens); assay: Inhibition of human recombinant Trx-1 expressed in Escherichia coli at 2.5 to 20 uM by insulin reduction assay in presence of thioredoxin reductase; conditions: TDE = time-dependent effect; procedure, shortened: as §5
[20] = Cytotoxicity against human PBMC cells after 72 hrs by XTT assay; type: cell-based; conditions: read-out: LD50; procedure, shortened: as §6
[21] = Cytotoxicity against mouse MEF cells; type: cell-based; conditions: read-out: LD50 (the source's name)
Procedure, shortened: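 Fibroblasts came from BALB/c embryos at E13.5 by 0.2% trypsin digestion at 37 °C for 10 min and were cultured in DMEM. Viability is % of solvent controls with DMSO ≤1%; n ≥ 3.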

[22] = Solubility of the compound in biological media; type: ADME
EMT6 [23] = assay: Antitumor activity against mouse EMT6 cells allografted in BALB/c mouse assessed as reduction in tumor growth at 80 mg/kg, ip qd for 7 days; type: functional, organism-based; parameters: dose 80 mg/kg
Procedure, shortened: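 BALB/c mice (8−12 wk) inoculated s.c. with 3.5 × 10^5 EMT6 cells into the depilated right thigh. Controls received DMSO ip. Tumor volume measured by calipers as (longer diameter) × (shorter diameter)²/2. Survival also recorded.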

Mus musculus [24] = assay: Toxicity in mouse EMT6 cells allografted BALB/c mouse assessed as change in body weight at 40 to 80 mg/kg, ip qd for 7 days; type: organism-based; parameters: dose 40-80 mg/kg, route intraperitoneal; conditions: in vivo, 168 h; procedure, shortened: as §4
CT26 = assay: Cytotoxicity against wild type mouse CT26 cells after 72 hrs by crystal violet staining; type: functional; conditions: CT26, 72 h, read-out: LD50 (the source's name)
Mus musculus [25] = assay: Toxicity in mouse EMT6 cells allografted BALB/c mouse assessed as mortality at 40 to 80 mg/kg, ip qd for 7 days; type: organism-based; parameters: dose 40-80 mg/kg, route intraperitoneal; conditions: in vivo, 168 h; procedure, shortened: as §4
Raji [26] = assay: Cytotoxicity against human Raji cells after 72 hrs by MTT assay; type: functional; conditions: read-out: LD50 (the source's name); procedure, shortened: as §2

SMILES: C=C(CBr)C(=O)N(Cc1ccccc1)[C@@H](CC(C)C)C(=O)NCC(=O)OCc1ccccc1
CC50 [1]: > 50 µM
IC50 [2]: 10 µM
CC50 (EMT6 [3]): > 50 µM

SMILES: C=C(CBr)C(=O)N(Cc1ccc(OC)cc1OC)[C@@H](CC(C)C)C(=O)NCC(=O)OCC
CC50 [1]: > 50 µM
IC50 [2]: 8.9 µM
CC50 (EMT6 [3]): > 50 µM

SMILES: C=C(CI)C(=O)N(Cc1ccccc1)[C@@H](CC(C)C)C(=O)NCC(=O)OCc1ccccc1
CC50 [1]: > 50 µM
IC50 [2]: 3.9 µM
CC50 (EMT6 [3]): > 50 µM

SMILES: C=C(COC(=O)c1c(C(F)(F)F)cccc1C(F)(F)F)C(=O)N[C@@H](CC(C)C)C(=O)NCC(=O)OCC
Stability [4]: Stable
Activity (Raji [5]): Active
inhibition [6]: Active
Activity [7]: Active
CC50 [1]: 3.8 µM
CC50 (K562): 4 µM
inhibition [8]: Active
CC50 (Ramos): 3.7 µM
Survival (EMT6 [9]): Active
inhibition [10]: Dose-dependent effect
inhibition [11]: tde
remaining at 5 h [12]: 20%
CC50 (T-24): 5.6 µM
inhibition [13]: Active
IC50 [2]: 3.3 µM
CC50 at 72 h [14]: > 12.5 µM
inhibition (Raji [15]): Active
Stability [16]: Unstable
CC50 [17]: 4.3 µM
Activity (Raji [18]): Active
inhibition [19]: tde
CC50 at 72 h [20]: > 25 µM
CC50 [21]: 2.9 µM
solubility [22]: soluble
growth inhibition (GI) (EMT6 [23]): Active
Activity (Mus musculus [24]): Non-toxic
CC50 (CT26): 3.3 µM
Activity (Mus musculus [25]): Non-toxic
CC50 (Raji [26]): 3.7 µM
CC50 (EMT6 [3]): 5.2 µM

IC50 [2]: > 50 µM
SMILES: CC(C)C[C@@H](C(=O)NCC(=O)OCc1ccccc1)N(Cc1ccccc1)C(=O)C(CI)CI

SMILES: C=C(CBr)C(=O)N[C@@H](CC(C)C)C(=O)NCC(=O)OCC
CC50 [1]: > 50 µM
IC50 [2]: 2.4 µM
CC50 (EMT6 [3]): > 25 µM

IC50 [2]: > 50 µM
SMILES: CC(C)C[C@@H](C(=O)NCC(=O)OCc1ccccc1)N(Cc1ccccc1)C(=O)C(CBr)CBr

SMILES: C=C(COC(=O)c1c(Cl)cccc1Cl)C(=O)N[C@@H](CC(C)C)C(=O)NCC(=O)OCC
CC50 [1]: 3 µM
IC50 [2]: 3 µM
solubility [22]: Insoluble
CC50 (EMT6 [3]): 5.5 µM

IC50 [2]: > 50 µM
SMILES: COC(=O)C(C)(CBr)CBr
